Reference: ChEMBL document CHEMBL4052826, “Design and Synthesis of Novel Reactive Oxygen Species Inducers for the Treatment of Pancreatic Ductal Adenocarcinoma” (J Med Chem, 2018)

Tests used:
[1] = system: PANC-1; experiment: Cytotoxicity against human PANC1 cells assessed as decrease in cell proliferation after 72 hrs by MTT assay; assay type: functional, cell-based; conditions: PANC-1, 72 h
How it was run: (§1)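 MTT assay. Cells (3000–8000/well) attached overnight in RPMI1640 with 10% FBS; the GR line was kept with 200 nM gemcitabine. Serial dilutions (30 nM–10 μM for most lines) were applied for 72 h. MTT was added at a final 300 μg/mL for 3 h at 37°C, formazan was dissolved in DMSO and A570 read. Inhibition = (1 − OD treated/OD control) × 100. IC50 given as mean ± SD, three independent experiments.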

[2] = system: BXPC-3; experiment: Cytotoxicity against human BxPC3 cells assessed as decrease in cell proliferation after 72 hrs by MTT assay; assay type: functional, cell-based; conditions: BXPC-3, 72 h; how it was run: as §1
[3] = system: MIA PaCa-2; experiment: Cytotoxicity against human MIAPaCa2 cells assessed as decrease in cell proliferation after 72 hrs by MTT assay; assay type: functional, cell-based; conditions: MIA PaCa-2, 72 h; how it was run: as §1
[4] = Cytotoxicity against HPDEC assessed as decrease in cell proliferation after 72 hrs by MTT assay; assay type: cell-based; conditions: Homo sapiens; how it was run: as §1
[5] = system: MIA PaCa-2; experiment: Cytotoxicity against gemcitabine-resistant human MIAPaCa2 cells assessed as decrease in cell proliferation after 72 hrs by MTT assay; assay type: functional, cell-based; conditions: MIA PaCa-2, 72 h; how it was run: as §1

Row | Compound | IC50 [1] [nM] | IC50 [2] [µM] | IC50 [3] [µM] | IC50 [4] [µM] | IC50 [5] [µM]
1 | O=C1C(Nc2ccc(OC(F)(F)F)cc2)=CC(=O)c2ncncc21 | 900 | 0.9 | 1.4 |  | 
2 | O=C1C(NCc2ccc(F)cc2)=CC(=O)c2ncncc21 | 1000 | 1.4 | 1.7 |  | 
3 | Cc1ccc(-c2ccc(NC3=CC(=O)c4ncncc4C3=O)cc2F)cc1 | 4800 | 5 | 4.6 |  | 
4 | COc1cccc(NC2=CC(=O)c3ncncc3C2=O)c1 | 600 | 1.8 | 1.8 |  | 
5 | CCc1ccc(-c2ccc(NC3=CC(=O)c4ncncc4C3=O)cc2)cc1 | 1200 | 3.1 | 2 |  | 
6 | NC(=O)c1ccc(NC2=CC(=O)c3ncncc3C2=O)cc1 | 6300 | > 10 | 8 |  | 
7 | COC(=O)c1ccc(NC2=CC(=O)c3ncncc3C2=O)cc1 | 1100 | 5.8 | 2.2 |  | 
8 | NS(=O)(=O)c1ccc(NC2=CC(=O)c3ncncc3C2=O)cc1 | > 10000 | > 10 | > 10 |  | 
9 | Nc1cccc(C(=O)NCCC[P+](c2ccccc2)(c2ccccc2)c2ccccc2)c1 | > 30000 | > 30 | > 30 |  | 
10 | O=C(NCCC[P+](c1ccccc1)(c1ccccc1)c1ccccc1)c1ccc(NC2=CC(=O)c3ncncc3C2=O)cc1 | 11700 | 21.5 | 15.3 | 18.3 | 17.7
11 | O=C1C(Nc2cccc(B(O)O)c2)=CC(=O)c2ncncc21 | 9000 | > 10 | > 10 |  | 
12 | COc1ccc(NC2=CC(=O)c3ncncc3C2=O)cc1OC | 900 | 1.5 | 1.8 |  | 
13 | O=C1C=CC(=O)c2ncncc21 | 18000 | 19.4 | 9.4 |  | 
14 | O=C1C(Nc2ccc(CO)cc2)=CC(=O)c2ncncc21 | 1000 | 5.7 | 3.5 |  | 
